SMILES strings stand for the structures.

The text below walks through data of PMC6977399 (Clinical Pharmacology and Therapeutics, 2019).

One data set has as its target T1, OATP1B3 (Homo sapiens, UniProt Q9NPD5).
T1 sequence (Q9NPD5 1-702): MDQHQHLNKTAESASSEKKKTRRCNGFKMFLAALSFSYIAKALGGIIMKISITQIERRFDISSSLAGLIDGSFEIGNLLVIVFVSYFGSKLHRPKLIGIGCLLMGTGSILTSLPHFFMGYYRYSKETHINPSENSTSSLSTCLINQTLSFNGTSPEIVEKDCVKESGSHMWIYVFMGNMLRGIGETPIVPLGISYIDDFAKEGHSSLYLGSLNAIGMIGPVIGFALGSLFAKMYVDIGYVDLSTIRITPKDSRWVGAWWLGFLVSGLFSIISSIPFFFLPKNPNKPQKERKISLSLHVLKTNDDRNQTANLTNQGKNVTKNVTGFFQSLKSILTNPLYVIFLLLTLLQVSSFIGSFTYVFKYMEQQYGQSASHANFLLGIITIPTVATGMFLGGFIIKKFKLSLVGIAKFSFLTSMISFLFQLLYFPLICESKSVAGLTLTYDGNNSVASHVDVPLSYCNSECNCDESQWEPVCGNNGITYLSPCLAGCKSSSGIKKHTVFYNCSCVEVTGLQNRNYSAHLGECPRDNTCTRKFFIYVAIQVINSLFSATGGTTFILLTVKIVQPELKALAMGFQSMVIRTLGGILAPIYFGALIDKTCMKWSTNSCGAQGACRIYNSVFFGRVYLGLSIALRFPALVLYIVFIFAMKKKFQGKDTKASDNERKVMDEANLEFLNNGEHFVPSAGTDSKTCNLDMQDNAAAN
Briefly: Inhibition of OATP1B3-mediated CCK-8 uptake in HEK293 cells. In kind it is in vitro ADME.

Another data set has as its target T2, CYP1A2 (Homo sapiens, UniProt P05177).
T2 sequence (P05177 1-516): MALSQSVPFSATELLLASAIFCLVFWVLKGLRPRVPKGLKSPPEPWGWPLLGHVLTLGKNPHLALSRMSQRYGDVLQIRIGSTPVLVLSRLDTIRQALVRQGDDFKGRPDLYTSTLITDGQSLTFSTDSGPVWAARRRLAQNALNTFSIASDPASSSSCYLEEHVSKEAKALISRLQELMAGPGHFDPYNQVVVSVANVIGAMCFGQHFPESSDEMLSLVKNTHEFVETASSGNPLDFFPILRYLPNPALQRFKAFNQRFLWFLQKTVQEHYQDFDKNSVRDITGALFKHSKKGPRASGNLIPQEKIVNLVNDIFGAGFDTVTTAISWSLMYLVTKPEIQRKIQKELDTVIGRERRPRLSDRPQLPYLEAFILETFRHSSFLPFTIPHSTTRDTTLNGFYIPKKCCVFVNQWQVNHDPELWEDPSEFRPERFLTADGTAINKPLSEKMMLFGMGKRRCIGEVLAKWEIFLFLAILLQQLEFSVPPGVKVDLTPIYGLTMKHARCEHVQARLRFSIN
Briefly: CYP inhibition in human liver microsomes. It is filed as in vitro ADME. The note with it: up to 50 μM. In short, it runs like this: (§1)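 Reversible inhibition: test compound pre-incubated 10 min at 37°C with pooled human liver microsomes plus an isoform-selective probe substrate. Reaction started with NADPH (1.3 mM), then quenched with 3% formic acid in acetonitrile containing internal standard. CYP-specific metabolite formation measured by LC-MS/MS. Activity expressed as % control = (peak area ratio with compound / without compound) × 100.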

The target in the next data set is T3, CYP2C8 (Homo sapiens, UniProt P10632).
T3 sequence (P10632 1-490): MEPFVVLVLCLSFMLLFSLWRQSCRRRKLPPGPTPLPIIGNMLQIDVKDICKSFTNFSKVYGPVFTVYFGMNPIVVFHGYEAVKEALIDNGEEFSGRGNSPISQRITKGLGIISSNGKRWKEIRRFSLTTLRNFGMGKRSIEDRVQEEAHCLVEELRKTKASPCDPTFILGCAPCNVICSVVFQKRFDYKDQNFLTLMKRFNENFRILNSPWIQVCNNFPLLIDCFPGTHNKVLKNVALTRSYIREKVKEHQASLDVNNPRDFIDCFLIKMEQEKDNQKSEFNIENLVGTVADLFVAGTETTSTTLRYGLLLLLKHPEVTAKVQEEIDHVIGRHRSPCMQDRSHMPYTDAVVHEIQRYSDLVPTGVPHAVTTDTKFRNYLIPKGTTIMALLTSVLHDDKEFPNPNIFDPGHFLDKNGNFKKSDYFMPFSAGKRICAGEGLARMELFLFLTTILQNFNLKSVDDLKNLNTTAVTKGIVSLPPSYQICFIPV
The data set is described as follows: CYP inhibition in human liver microsomes. The note with it: up to 50 μM. It is filed as in vitro ADME. A digest of the protocol: as §1
A general note: Microsomes from liver hold many membrane-bound enzymes, among them those of drug oxidation.

The target of another data set is CYP2C9 (Homo sapiens, UniProt P11712). Briefly: CYP inhibition in human liver microsomes. In kind it is in vitro ADME. The note with it: up to 50 μM. A digest of the protocol:
as §1

The target of a further data set is CYP2D6 (Homo sapiens, UniProt P10635). The data set is described as follows: CYP inhibition in human liver microsomes. In kind it is in vitro ADME. The note with it: up to 15 μM.
The target of the next data set is CYP3A. The data set is described as follows: Time-dependent inhibition of CYP3A in human liver microsomes. It is filed as in vitro ADME. The following applies: for kinact: human.
Data set [1] is described as follows: Fenebrutinib plasma exposure at 200 mg b.i.d. in the clinical DDI study. It is filed as in vivo. The note with it: human, oral, observed Cmax at steady-state, data not shown.

Chain of CYP2C9 (P11712 whole entry): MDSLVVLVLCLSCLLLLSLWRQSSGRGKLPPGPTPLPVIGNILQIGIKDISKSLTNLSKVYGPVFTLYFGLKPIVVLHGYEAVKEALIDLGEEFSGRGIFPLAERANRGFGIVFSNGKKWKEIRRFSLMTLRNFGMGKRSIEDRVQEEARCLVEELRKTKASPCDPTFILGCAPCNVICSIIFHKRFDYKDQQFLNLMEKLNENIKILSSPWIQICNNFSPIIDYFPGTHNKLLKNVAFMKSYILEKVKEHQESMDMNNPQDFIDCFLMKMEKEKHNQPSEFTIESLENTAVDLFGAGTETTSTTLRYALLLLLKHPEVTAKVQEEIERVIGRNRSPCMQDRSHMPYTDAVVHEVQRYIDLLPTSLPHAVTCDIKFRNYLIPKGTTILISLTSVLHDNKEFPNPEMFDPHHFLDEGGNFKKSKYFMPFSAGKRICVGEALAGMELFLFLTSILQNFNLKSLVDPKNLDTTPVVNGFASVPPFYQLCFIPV
Chain of CYP2D6 (P10635 whole entry): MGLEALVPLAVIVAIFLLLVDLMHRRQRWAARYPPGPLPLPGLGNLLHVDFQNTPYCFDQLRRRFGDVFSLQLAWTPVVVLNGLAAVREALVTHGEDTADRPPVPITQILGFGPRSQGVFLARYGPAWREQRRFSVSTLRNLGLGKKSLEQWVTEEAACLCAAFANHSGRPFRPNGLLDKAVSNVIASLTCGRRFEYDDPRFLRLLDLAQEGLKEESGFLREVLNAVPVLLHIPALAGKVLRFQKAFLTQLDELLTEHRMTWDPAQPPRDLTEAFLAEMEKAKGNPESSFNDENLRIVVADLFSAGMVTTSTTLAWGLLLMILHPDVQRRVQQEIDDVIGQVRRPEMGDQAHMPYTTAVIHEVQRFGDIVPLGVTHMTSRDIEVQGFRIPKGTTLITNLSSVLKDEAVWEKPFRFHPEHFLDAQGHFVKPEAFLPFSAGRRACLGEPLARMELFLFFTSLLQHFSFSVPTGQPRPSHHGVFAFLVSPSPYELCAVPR

What is called IC50 is the midpoint of a concentration-inhibition curve. Read a high IC50 as weaker potency. Broadly, the inhibition is the relative decrease from the control value, in per cent. Read a high inhibition as a response far below the control. Usually kinact stands for the rate constant of inactivation at saturating inhibitor. As usually defined, the Cmax is the highest concentration seen after dosing. As to `C[C@H]1CN(C2COC2)CCN1c1ccc(Nc2cc(-c3ccnc(N4CCn5c(cc6c5CC(C)(C)C6)C4=O)c3CO)cn(C)c2=O)nc1` [fenebrutinib], the half-maximal inhibitory concentration (IC50) against OATP1B3 came out at 7.15 µM. At OATP1B3 (human, HEK293 cells stably expressing human OATP1B3, pH 7.4, probe CCK-8 (0.1 μM)), the inhibition at 30 μM is 86.7%. Further, the “reversible or time-dependent inhibition of CYP1A2” value at CYP1A2 is reported as “No reversible or time‐dependent inhibition”. For the same compound, at CYP2C8, the “reversible or time-dependent inhibition of CYP2C8” value is “No reversible or time‐dependent inhibition”. In addition, the “reversible or time-dependent inhibition of CYP2C9” value on CYP2C9 was “No reversible or time‐dependent inhibition”. Moreover, at CYP2D6, the “reversible or time-dependent inhibition of CYP2D6” value was “No reversible or time‐dependent inhibition”. Moreover, at CYP3A, the “kinact/Ki ratio, CYP3A” value is 23.3 M⁻¹ s⁻¹. For the same compound, the “time-dependent inhibition (TDI) of CYP3A” value in the data set with CYP3A (MDZ and testosterone as probe substrates) was “TDI was observed”. Moreover, the kinact in the data set on CYP3A (probe midazolam (50 µM)) is 0.00019 s⁻¹; in the data set with CYP3A (probe testosterone (250 µM)) it was 0.00025 s⁻¹. Further, in data set [1], the Cmax was about 1000 nM.
